The molecules below were run against T1, Polyunsaturated fatty acid 5-lipoxygenase (Rattus norvegicus, UniProt P12527) (assay: Ability to inhibit 5-lipoxygenase in rat basophilic leukemia cells.).
T1 sequence (P12527 whole entry): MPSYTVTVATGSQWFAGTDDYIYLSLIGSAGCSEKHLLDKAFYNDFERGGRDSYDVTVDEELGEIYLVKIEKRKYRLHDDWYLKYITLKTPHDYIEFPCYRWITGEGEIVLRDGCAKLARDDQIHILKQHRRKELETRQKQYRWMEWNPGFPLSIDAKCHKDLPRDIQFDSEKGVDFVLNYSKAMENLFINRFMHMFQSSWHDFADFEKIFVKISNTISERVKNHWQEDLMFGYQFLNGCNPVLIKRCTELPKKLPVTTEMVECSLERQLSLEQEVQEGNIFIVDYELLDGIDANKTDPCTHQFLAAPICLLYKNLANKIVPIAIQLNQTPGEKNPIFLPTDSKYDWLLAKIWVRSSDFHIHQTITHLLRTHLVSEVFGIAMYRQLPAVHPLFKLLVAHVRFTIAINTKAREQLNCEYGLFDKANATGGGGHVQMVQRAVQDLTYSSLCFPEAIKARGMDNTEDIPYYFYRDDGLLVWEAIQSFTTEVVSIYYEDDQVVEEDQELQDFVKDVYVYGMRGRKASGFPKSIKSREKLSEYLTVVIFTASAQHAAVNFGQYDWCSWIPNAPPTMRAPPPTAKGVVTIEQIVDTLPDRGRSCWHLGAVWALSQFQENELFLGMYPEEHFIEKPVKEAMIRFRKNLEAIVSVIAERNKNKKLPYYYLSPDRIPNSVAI
Type: cell-based, RBL-1
Method in brief: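 Enzyme: RBL cell sonicate high-speed supernatant, 25–50% ammonium sulfate cut, desalted on Sephadex G-25 (68 μg protein). Compound in ethanol preincubated 5 min with enzyme. Reaction started with 25 μM [1-14C]arachidonic acid, 30 °C for 5 min in 50 mM potassium phosphate pH 7.4 with 2 mM ATP and 2 mM CaCl2. Radio-TLC of 5-HPETE; IC50 from concentration series.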

Row | IC50 [nM] | Structure (SMILES)
1 | 180 | CCCCCCCCCCCCOc1cc(O)c2c(=O)cc(-c3ccc(O)c(O)c3)oc2c1OC
2 | 52 | CCCCOc1c(OC)cc2oc(-c3ccc(O)c(O)c3)cc(=O)c2c1OC
3 | 110 | CCCCCCCCCCCCOc1c(OC)cc(O)c2c(=O)cc(-c3ccc(O)c(O)c3)oc12
4 | 10000 | CCCCCCCCCCCCCCCCOc1c(OC)cc2oc(-c3ccc(O)c(O)c3)cc(=O)c2c1O
5 | 32 | CCCCCOc1c(OC)c(OC)cc2oc(-c3ccc(O)c(O)c3)cc(=O)c12
6 | 1500 | CCCCCCCCCCCCCCCCOc1c(OC)cc2oc(-c3ccc(O)c(O)c3)cc(=O)c2c1OC
7 | 10000 | CCCCCCCCCCCCCCCCCCOc1c(OC)cc2oc(-c3ccc(O)c(O)c3)cc(=O)c2c1O
8 | 10000 | CCCCCCCCCCCCCCOc1c(OC)cc2oc(-c3ccc(O)c(O)c3)cc(=O)c2c1O
9 | 22 | CCCCCCCCCCCCOc1cc(OC)c(OC)c2oc(-c3ccc(O)c(O)c3)cc(=O)c12
10 | 28 | CCCCCOc1c(OC)cc2oc(-c3ccc(OC(C)=O)c(OC(C)=O)c3)cc(=O)c2c1OC
11 | 50 | CCCCCCOc1c(OC)cc2oc(-c3ccc(OC(C)=O)c(OC(C)=O)c3)cc(=O)c2c1OC
12 | 18 | CCCCCCCCCCOc1c(OC)c(OC)cc2oc(-c3ccc(O)c(O)c3)cc(=O)c12
13 | 15 | CCCCCCOc1c(OC)c(OC)cc2oc(-c3ccc(O)c(O)c3)cc(=O)c12
14 | 110 | COc1cc(O)c2c(=O)cc(-c3ccc(O)c(O)c3)oc2c1OC
15 | 140 | CCCCCCCCCCCCCCCCOc1c(OC)c(OC)cc2oc(-c3ccc(O)c(O)c3)cc(=O)c12
16 | 15 | CCCCOc1c(OC)cc2oc(-c3ccc(O)c(O)c3)cc(=O)c2c1O
17 | 42 | CCCCCCCCOc1c(OC)cc2oc(-c3ccc(OC(C)=O)c(OC(C)=O)c3)cc(=O)c2c1OC
18 | 1000 | COc1cc2oc(-c3ccc(OC(C)=O)c(OC(C)=O)c3)cc(=O)c2c(OC)c1OC
19 | 100 | CCCCOc1c(OC)cc2oc(-c3ccc(OC(C)=O)c(OC(C)=O)c3)cc(=O)c2c1OC
20 | 95 | COc1cc2oc(-c3ccc(O)c(O)c3)cc(=O)c2c(O)c1OC [CIRSILIOL]
21 | 9000 | CCCCCCCCCCCCCCCCCCOc1c(OC)c(OC)cc2oc(-c3ccc(O)c(O)c3)cc(=O)c12
22 | 18 | CCCCCCCCCCCCOc1c(OC)c(OC)cc2oc(-c3ccc(O)c(O)c3)cc(=O)c12
23 | 70 | CCCCCCCCCCCCCCOc1c(OC)cc2oc(-c3ccc(O)c(O)c3)cc(=O)c2c1OC
24 | 14 | CCCCCCOc1c(OC)cc2oc(-c3ccc(O)c(O)c3)cc(=O)c2c1OC
25 | 110 | CCCCCCCCCCCCOc1c(OC)cc(OC)c2c(=O)cc(-c3ccc(O)c(O)c3)oc12
26 | 17 | CCCCCCCCCCOc1c(OC)cc2oc(-c3ccc(O)c(O)c3)cc(=O)c2c1OC

Row | IC50 [nM] | Structure (SMILES)
27 | 10000 | CCCCCCCCCCCCCCCCCCOc1c(OC)cc2oc(-c3ccc(O)c(O)c3)cc(=O)c2c1OC
28 | 26 | CCCCCCCCCCCCOc1c(OC)cc2oc(-c3ccc(O)c(O)c3)cc(=O)c2c1O
29 | 28 | CCCCCCCCCCCCCCOc1c(OC)c(OC)cc2oc(-c3ccc(O)c(O)c3)cc(=O)c12
30 | 430 | COc1cc(OC)c2c(=O)cc(-c3ccc(O)c(O)c3)oc2c1OC
31 | 10000 | CCCCCCCCCCCCCCCCOc1c(OC)cc2oc(-c3ccc(OC(C)=O)c(OC(C)=O)c3)cc(=O)c2c1OC
32 | 33 | CCCCCCCCCCCCOc1cc(OC)c2c(=O)cc(-c3ccc(O)c(O)c3)oc2c1OC
33 | 140 | CCCCCCCCCCCCOc1cc2oc(-c3ccc(O)c(O)c3)cc(=O)c2c(O)c1OC
34 | 20 | CCCCCCOc1c(OC)cc2oc(-c3ccc(O)c(O)c3)cc(=O)c2c1O
35 | 26 | COc1cc2oc(-c3ccc(O)c(O)c3)cc(=O)c2c(OC)c1OCCC(C)C
36 | 16 | COc1cc2oc(-c3ccc(O)c(O)c3)cc(=O)c2c(OCCC(C)C)c1OC
37 | 75 | CCCCCCCCCCCCOc1c(OC)cc2oc(-c3ccc(OC(C)=O)c(OC(C)=O)c3)cc(=O)c2c1OC
38 | 10000 | CCCCCCCCCCCCCCCCCCOc1c(OC)cc2oc(-c3ccc(OC(C)=O)c(OC(C)=O)c3)cc(=O)c2c1OC
39 | 100 | CCCCCCCCCCCCOc1cc2oc(-c3ccc(O)c(O)c3)cc(=O)c2c(OC)c1OC
40 | 240 | COc1cc2oc(-c3ccc(O)c(O)c3)cc(=O)c2c(OC)c1OC
41 | 10000 | CCCCCCCCCCCCCCOc1c(OC)cc2oc(-c3ccc(OC(C)=O)c(OC(C)=O)c3)cc(=O)c2c1OC
42 | 11 | CCCCCCCCOc1c(OC)cc2oc(-c3ccc(O)c(O)c3)cc(=O)c2c1O
43 | 45 | CCCCOc1c(OC)c(OC)cc2oc(-c3ccc(O)c(O)c3)cc(=O)c12
44 | 22 | CCCCCCCCOc1c(OC)cc2oc(-c3ccc(O)c(O)c3)cc(=O)c2c1OC
45 | 35 | CCCCCOc1c(OC)cc2oc(-c3ccc(O)c(O)c3)cc(=O)c2c1OC
46 | 11 | CCCCCCCCCCOc1c(OC)cc2oc(-c3ccc(O)c(O)c3)cc(=O)c2c1O
47 | 22 | CCCCCOc1c(OC)cc2oc(-c3ccc(O)c(O)c3)cc(=O)c2c1O
48 | 30 | CCCCCCCCCCOc1c(OC)cc2oc(-c3ccc(OC(C)=O)c(OC(C)=O)c3)cc(=O)c2c1OC
49 | 30 | CCCCCCCCCCCCOc1c(OC)cc2oc(-c3ccc(O)c(O)c3)cc(=O)c2c1OC
50 | 19 | CCCCCCCCOc1c(OC)c(OC)cc2oc(-c3ccc(O)c(O)c3)cc(=O)c12
51 | 9 | COc1cc2oc(-c3ccc(O)c(O)c3)cc(=O)c2c(O)c1OCCC(C)C

From ChEMBL document CHEMBL1123544, “Syntheses of 5,6,7- and 5,7,8-trioxygenated 3',4'-dihydroxyflavones having alkoxy groups and their inhibitory activities against arachidonate 5-lipoxygenase” (J Med Chem, 1986)
